Experimental findings from ChEMBL document CHEMBL1154876, “Synthesis and antimicrobial studies on novel sulfonamides containing 4-azidomethyl coumarin” (2010) are described below.

Usually MIC stands for the least concentration at which growth counts as inhibited.

Converted amounts (≈) assume the structure as drawn. Where only a bound is given, the exact number is not on record here.

What all share (format): functional
One experiment deals with Enterococcus faecalis. Briefly: Antibacterial activity against Streptococcus faecalis MTCC 3382 after 18 hrs by broth microdilution method. Particulars: MTCC 3382, 18 h. On the technique in general: In broth dilution the organism is exposed to a series of concentrations in liquid medium.
For the next experiment, the system named is Staphylococcus aureus. Briefly: Antibacterial activity against Staphylococcus aureus MTCC 3160 after 18 hrs by broth microdilution method. Particulars: MTCC 3160, 18 h.
A further experiment deals with Bacillus subtilis. Briefly: Antibacterial activity against Bacillus subtilis MTCC 297 after 18 hrs by broth microdilution method. The following applies: MTCC 297, 18 h.
Another experiment deals with Pseudomonas aeruginosa. Kind of experiment: Antibacterial activity against Pseudomonas aeruginosa MTCC 1034 after 18 hrs by broth microdilution method. Particulars: MTCC 1034, 18 h.
Another experiment has as its system Klebsiella pneumoniae. Briefly: Antibacterial activity against Klebsiella pneumoniae MTCC 3384 after 18 hrs by broth microdilution method. Particulars: MTCC 3384, 18 h.
The next experiment relates to Escherichia coli. Kind of experiment: Antibacterial activity against Escherichia coli MTCC 1089 after 18 hrs by broth microdilution method. Particulars: MTCC 1089, 18 h.
In a further experiment the test system is Candida albicans. Kind of experiment: Antifungal activity against Candida albicans after 48 to 72 hrs by broth microdilution method. The procedure, abridged: (§1)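 Test compounds were prepared as 10 mg/ml DMSO stocks and serially diluted twofold in Sabouraud's dextrose broth over 500, 250, 125, 62.5, 31.25, 16, 8, 4, 2 and 1, alongside fluconazole as reference. Plates were inoculated with 1–5 × 10⁴ cfu/ml and held at 25 °C for 48–72 h. The MIC was the lowest concentration showing no visible growth.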

The next experiment relates to Aspergillus fumigatus. Briefly: Antifungal activity against Aspergillus fumigatus after 48 to 72 hrs by broth microdilution method. In short, it runs like this:
as §1

The next experiment concerns Aspergillus niger. Briefly: Antifungal activity against Aspergillus niger after 48 to 72 hrs by broth microdilution method. The procedure, abridged:
as §1

Another experiment concerns Penicillium chrysogenum. Briefly: Antifungal activity against Penicillium chrysogenum after 48 to 72 hrs by broth microdilution method. In short, it runs like this:
as §1

In the next experiment the test system is Mucor. Kind of experiment: Antifungal activity against Mucor fuscus after 48 to 72 hrs by broth micro dilution method. In short, it runs like this:
as §1

A further experiment has as its system Fusarium oxysporum. Kind of experiment: Antifungal activity against Fusarium oxysporum after 48 to 72 hrs by broth microdilution method. The procedure, abridged:
as §1

As to `Cc1cc2oc(=O)cc(CBr)c2cc1S(=O)(=O)Cl`, the MIC in the experiment with Enterococcus faecalis was 16 µg/mL (≈ 45.5 µM); with Staphylococcus aureus, 16 µg/mL (≈ 45.5 µM); against Bacillus subtilis it was 16 µg/mL (≈ 45.5 µM); against Pseudomonas aeruginosa, 125 µg/mL (≈ 356 µM); against Klebsiella pneumoniae, 125 µg/mL (≈ 356 µM); with Escherichia coli, 125 µg/mL (≈ 356 µM). Also, the MIC with Candida albicans came to 8 µg/mL (≈ 22.8 µM); in the experiment with Aspergillus fumigatus it was 4 µg/mL (≈ 11.4 µM); against Aspergillus niger, 4 µg/mL (≈ 11.4 µM); against Penicillium chrysogenum, 1 µg/mL (≈ 2.84 µM); against Mucor, 1 µg/mL (≈ 2.84 µM); against Fusarium oxysporum, 1 µg/mL (≈ 2.84 µM).
Consider `Cc1cc2oc(=O)cc(CN=[N+]=[N-])c2cc1S(=O)(=O)Cl`, for which the MIC came to 31.2 µg/mL (≈ 99.6 µM) with Enterococcus faecalis; 4 µg/mL (≈ 12.8 µM) in the experiment on Staphylococcus aureus; 31.2 µg/mL (≈ 99.6 µM) with Bacillus subtilis; 125 µg/mL (≈ 398 µM) against Pseudomonas aeruginosa; 125 µg/mL (≈ 398 µM) in the experiment with Klebsiella pneumoniae; 125 µg/mL (≈ 398 µM) against Escherichia coli. In addition, the MIC in the experiment on Candida albicans came out at 8 µg/mL (≈ 25.5 µM); against Aspergillus fumigatus, 8 µg/mL (≈ 25.5 µM); in the experiment with Aspergillus niger, 8 µg/mL (≈ 25.5 µM); against Penicillium chrysogenum, 4 µg/mL (≈ 12.8 µM); with Mucor, 2 µg/mL (≈ 6.38 µM); against Fusarium oxysporum, 2 µg/mL (≈ 6.38 µM).
With `Cc1cc2oc(=O)cc(CN=[N+]=[N-])c2cc1S(=O)(=O)Nc1ccccc1`, the MIC against Enterococcus faecalis amounted to 31.2 µg/mL (≈ 84.4 µM); in the experiment on Staphylococcus aureus it was 4 µg/mL (≈ 10.8 µM); against Bacillus subtilis it was 31.2 µg/mL (≈ 84.4 µM); against Pseudomonas aeruginosa it was 125 µg/mL (≈ 337 µM); against Klebsiella pneumoniae, 125 µg/mL (≈ 337 µM); in the experiment with Escherichia coli it was 125 µg/mL (≈ 337 µM). Besides, the MIC in the experiment with Candida albicans stood at 16 µg/mL (≈ 43.2 µM); with Aspergillus fumigatus, 8 µg/mL (≈ 21.6 µM); against Aspergillus niger, 8 µg/mL (≈ 21.6 µM); against Penicillium chrysogenum it was 2 µg/mL (≈ 5.4 µM); against Mucor, 4 µg/mL (≈ 10.8 µM); in the experiment with Fusarium oxysporum, 4 µg/mL (≈ 10.8 µM).
Turning to `Cc1cccc(NS(=O)(=O)c2cc3c(CN=[N+]=[N-])cc(=O)oc3cc2C)c1`, the MIC against Enterococcus faecalis is 250 µg/mL (≈ 650 µM); against Staphylococcus aureus, 16 µg/mL (≈ 41.6 µM); against Bacillus subtilis, 16 µg/mL (≈ 41.6 µM); against Pseudomonas aeruginosa it was 2 µg/mL (≈ 5.2 µM); with Klebsiella pneumoniae, 4 µg/mL (≈ 10.4 µM); against Escherichia coli it was over 500 µg/mL. Moreover, the MIC in the experiment with Candida albicans is 4 µg/mL (≈ 10.4 µM); with Aspergillus fumigatus, 8 µg/mL (≈ 20.8 µM); in the experiment with Aspergillus niger, 1 µg/mL (≈ 2.6 µM); in the experiment with Penicillium chrysogenum, 8 µg/mL (≈ 20.8 µM); in the experiment with Mucor, 62.5 µg/mL (≈ 163 µM); in the experiment with Fusarium oxysporum it was 125 µg/mL (≈ 325 µM).
Turning to `Cc1ccc(NS(=O)(=O)c2cc3c(CN=[N+]=[N-])cc(=O)oc3cc2C)cc1`, the MIC was 16 µg/mL (≈ 41.6 µM) with Enterococcus faecalis; 16 µg/mL (≈ 41.6 µM) in the experiment on Staphylococcus aureus; 8 µg/mL (≈ 20.8 µM) against Bacillus subtilis; 125 µg/mL (≈ 325 µM) in the experiment on Pseudomonas aeruginosa; 1 µg/mL (≈ 2.6 µM) in the experiment with Klebsiella pneumoniae; over 500 µg/mL against Escherichia coli. The MIC in the experiment with Candida albicans is 1 µg/mL (≈ 2.6 µM); in the experiment with Aspergillus fumigatus, 16 µg/mL (≈ 41.6 µM); with Aspergillus niger it was 4 µg/mL (≈ 10.4 µM); in the experiment with Penicillium chrysogenum it was 16 µg/mL (≈ 41.6 µM); with Mucor, 62.5 µg/mL (≈ 163 µM); against Fusarium oxysporum, 1 µg/mL (≈ 2.6 µM).
For `Cc1cc2oc(=O)cc(CN=[N+]=[N-])c2cc1S(=O)(=O)Nc1c(C)cccc1C`, the MIC against Enterococcus faecalis is over 500 µg/mL; against Staphylococcus aureus it was 125 µg/mL (≈ 314 µM); with Bacillus subtilis, over 500 µg/mL; with Pseudomonas aeruginosa, 2 µg/mL (≈ 5.02 µM); in the experiment with Klebsiella pneumoniae, 1 µg/mL (≈ 2.51 µM); in the experiment on Escherichia coli, over 500 µg/mL. Moreover, the MIC was 8 µg/mL (≈ 20.1 µM) in the experiment on Candida albicans; 2 µg/mL (≈ 5.02 µM) in the experiment on Aspergillus fumigatus; 8 µg/mL (≈ 20.1 µM) against Aspergillus niger; 31.2 µg/mL (≈ 78.4 µM) against Penicillium chrysogenum; 16 µg/mL (≈ 40.2 µM) in the experiment on Mucor; 1 µg/mL (≈ 2.51 µM) with Fusarium oxysporum.
As to `COc1ccccc1NS(=O)(=O)c1cc2c(CN=[N+]=[N-])cc(=O)oc2cc1C`, the MIC was 1 µg/mL (≈ 2.5 µM) in the experiment on Enterococcus faecalis; 31.2 µg/mL (≈ 78 µM) in the experiment on Staphylococcus aureus; over 500 µg/mL in the experiment with Bacillus subtilis; 125 µg/mL (≈ 312 µM) with Pseudomonas aeruginosa; 62.5 µg/mL (≈ 156 µM) in the experiment with Klebsiella pneumoniae; 250 µg/mL (≈ 624 µM) in the experiment with Escherichia coli. Besides, the MIC with Candida albicans is 31.2 µg/mL (≈ 78 µM); against Aspergillus fumigatus, 62.5 µg/mL (≈ 156 µM); with Aspergillus niger, 16 µg/mL (≈ 40 µM); with Penicillium chrysogenum, over 500 µg/mL; with Mucor, 31.2 µg/mL (≈ 78 µM); in the experiment on Fusarium oxysporum it was 1 µg/mL (≈ 2.5 µM).
For the molecule `COc1cccc(NS(=O)(=O)c2cc3c(CN=[N+]=[N-])cc(=O)oc3cc2C)c1`, the minimum inhibitory concentration (MIC) with Enterococcus faecalis is 1 µg/mL (≈ 2.5 µM); in the experiment with Staphylococcus aureus, 16 µg/mL (≈ 40 µM); against Bacillus subtilis, over 500 µg/mL; with Pseudomonas aeruginosa, 1 µg/mL (≈ 2.5 µM); in the experiment with Klebsiella pneumoniae, 2 µg/mL (≈ 4.99 µM); with Escherichia coli, over 500 µg/mL. Further, the MIC in the experiment on Candida albicans worked out at 8 µg/mL (≈ 20 µM); in the experiment with Aspergillus fumigatus, 31.2 µg/mL (≈ 78 µM); against Aspergillus niger, 2 µg/mL (≈ 4.99 µM); in the experiment with Penicillium chrysogenum it was 125 µg/mL (≈ 312 µM); in the experiment with Mucor, 4 µg/mL (≈ 9.99 µM); against Fusarium oxysporum, 1 µg/mL (≈ 2.5 µM).
Take `Cc1ccc(NS(=O)(=O)c2cc3c(CN=[N+]=[N-])cc(=O)oc3cc2C)cc1C`: the MIC with Enterococcus faecalis is 8 µg/mL (≈ 20.1 µM); with Staphylococcus aureus, 4 µg/mL (≈ 10 µM); in the experiment with Bacillus subtilis it was 31.2 µg/mL (≈ 78.4 µM); in the experiment on Pseudomonas aeruginosa, 125 µg/mL (≈ 314 µM); against Klebsiella pneumoniae, 125 µg/mL (≈ 314 µM); in the experiment on Escherichia coli, 125 µg/mL (≈ 314 µM). Moreover, the MIC is 8 µg/mL (≈ 20.1 µM) against Candida albicans; 8 µg/mL (≈ 20.1 µM) in the experiment with Aspergillus fumigatus; 4 µg/mL (≈ 10 µM) against Aspergillus niger; 2 µg/mL (≈ 5.02 µM) against Penicillium chrysogenum; 1 µg/mL (≈ 2.51 µM) against Mucor; 1 µg/mL (≈ 2.51 µM) in the experiment on Fusarium oxysporum.
On to `Cc1ccc(NS(=O)(=O)c2cc3c(CN=[N+]=[N-])cc(=O)oc3cc2C)c(C)c1`, for which the minimum inhibitory concentration (MIC) against Enterococcus faecalis was 62.5 µg/mL (≈ 157 µM); with Staphylococcus aureus, 16 µg/mL (≈ 40.2 µM); against Bacillus subtilis, 125 µg/mL (≈ 314 µM); in the experiment with Pseudomonas aeruginosa, 4 µg/mL (≈ 10 µM); in the experiment with Klebsiella pneumoniae, 62.5 µg/mL (≈ 157 µM); with Escherichia coli it was over 500 µg/mL. Also, the minimal inhibitory concentration (MIC) was found to be 8 µg/mL (≈ 20.1 µM) against Candida albicans; 16 µg/mL (≈ 40.2 µM) in the experiment with Aspergillus fumigatus; 4 µg/mL (≈ 10 µM) against Aspergillus niger; 31.2 µg/mL (≈ 78.4 µM) against Penicillium chrysogenum; 16 µg/mL (≈ 40.2 µM) against Mucor; 1 µg/mL (≈ 2.51 µM) in the experiment on Fusarium oxysporum.
In the case of `COc1ccc(NS(=O)(=O)c2cc3c(CN=[N+]=[N-])cc(=O)oc3cc2C)cc1`, the MIC in the experiment with Enterococcus faecalis was 1 µg/mL (≈ 2.5 µM); in the experiment with Staphylococcus aureus, 4 µg/mL (≈ 9.99 µM); against Bacillus subtilis, over 500 µg/mL; against Pseudomonas aeruginosa it was 8 µg/mL (≈ 20 µM); in the experiment on Klebsiella pneumoniae, 1 µg/mL (≈ 2.5 µM); in the experiment with Escherichia coli, 250 µg/mL (≈ 624 µM). Further, the MIC was found to be 8 µg/mL (≈ 20 µM) against Candida albicans; 2 µg/mL (≈ 4.99 µM) against Aspergillus fumigatus; 2 µg/mL (≈ 4.99 µM) with Aspergillus niger; 250 µg/mL (≈ 624 µM) in the experiment with Penicillium chrysogenum; 250 µg/mL (≈ 624 µM) against Mucor; 1 µg/mL (≈ 2.5 µM) against Fusarium oxysporum.
As to `CCOc1ccc(NS(=O)(=O)c2cc3c(CN=[N+]=[N-])cc(=O)oc3cc2C)cc1`, the MIC was 1 µg/mL (≈ 2.41 µM) with Enterococcus faecalis; 2 µg/mL (≈ 4.83 µM) in the experiment with Staphylococcus aureus; over 500 µg/mL against Bacillus subtilis; 62.5 µg/mL (≈ 151 µM) in the experiment with Pseudomonas aeruginosa; 16 µg/mL (≈ 38.6 µM) with Klebsiella pneumoniae; 62.5 µg/mL (≈ 151 µM) in the experiment on Escherichia coli. Further, the MIC in the experiment with Candida albicans was 16 µg/mL (≈ 38.6 µM); in the experiment with Aspergillus fumigatus, over 500 µg/mL; against Aspergillus niger, 250 µg/mL (≈ 603 µM); in the experiment with Penicillium chrysogenum, over 500 µg/mL; in the experiment with Mucor, 62.5 µg/mL (≈ 151 µM); in the experiment on Fusarium oxysporum, 1 µg/mL (≈ 2.41 µM).
For the molecule `O=C(O)c1cn(C2CC2)c2cc(N3CCNCC3)c(F)cc2c1=O` [CIPROFLOXACIN], the MIC against Enterococcus faecalis, in the experiment on Staphylococcus aureus, in the experiment with Bacillus subtilis, against Pseudomonas aeruginosa and with Klebsiella pneumoniae was 1 µg/mL (≈ 3.02 µM) each time.
As to `OC(Cn1cncn1)(Cn1cncn1)c1ccc(F)cc1F` [FLUCONAZOLE], the MIC in the experiment with Candida albicans, with Aspergillus fumigatus, in the experiment on Aspergillus niger, against Penicillium chrysogenum, in the experiment on Mucor and against Fusarium oxysporum was 8 µg/mL (≈ 26.1 µM) in each case.
